From ChEMBL document CHEMBL5108039, “Piperazine tethered bergenin heterocyclic hybrids: design, synthesis, anticancer activity, and molecular docking studies” (RSC Med Chem, 2022)

What was measured:
CAL-27 = assay: Cytotoxicity against human CAL-27 cells assessed as cell growth inhibition; assay type: functional, cell-based
Procedure, shortened: (§1)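 Compounds were dissolved in sterile DMSO as 10 mg ml−1 stocks and tested for in vitro growth inhibition of human cancer cell lines. Doxorubicin was the standard drug and DMSO (0.01%) the vehicle control. IC50 values are reported as means.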

A549 = assay: Cytotoxicity against human A549 cells assessed as cell growth inhibition; assay type: functional, cell-based
Procedure, shortened: (§2)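 Compounds were dissolved in sterile DMSO as 10 mg ml−1 stocks and tested in vitro for cytotoxicity in a cell-line panel, with DMSO (0.01%) as vehicle control and doxorubicin as standard. Mean IC50 values were reported, and the normal lung epithelial cells were tested up to 100 μM.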

MCF7 = assay: Cytotoxicity against human MCF7 cells assessed as cell growth inhibition; assay type: functional, cell-based; procedure, shortened: as §1
SCC-9 = assay: Cytotoxicity against human SCC-9 cells assessed as cell growth inhibition; assay type: functional, cell-based; procedure, shortened: as §1
[1] = Cytotoxicity against human BEAS-2B cells assessed as cell growth inhibition; assay type: toxicity, cell-based; procedure, shortened: as §2
HCT-15 = assay: Cytotoxicity against human HCT-15 cells assessed as cell growth inhibition; assay type: functional, cell-based; procedure, shortened: as §1

Row | Compound | IC50 (CAL-27) | IC50 (A549) | IC50 (MCF7) | IC50 (SCC-9) | IC50 [1] | IC50 (HCT-15)
1 | COc1c(O)c(CN2CCN(CC(=O)Nc3nc(-c4ccc(Cl)cc4)cs3)CC2)c2c(c1O)C1O[C@H](CO)[C@@H](O)[C@H](O)C1OC2=O (stereo partly specified) | 46.6 µM | 49.9 µM | 37.3 µM | > 100 µM | > 100 µM | > 100 µM
2 | COc1ccc2nc(NC(=O)CN3CCN(Cc4c(O)c(OC)c(O)c5c4C(=O)OC4C5O[C@H](CO)[C@@H](O)[C@@H]4O)CC3)sc2c1 (stereo partly specified) | > 100 µM | > 100 µM | > 100 µM | > 100 µM | > 100 µM | > 100 µM
3 | COc1c(O)cc2c(c1O)C1O[C@H](CO)[C@@H](O)[C@H](O)C1OC2=O (stereo partly specified) | > 100 µM | > 100 µM | > 100 µM | > 100 µM | > 100 µM | > 100 µM
4 | COc1c(O)c(CN2CCN(CC(=O)Nc3nc4ccc([N+](=O)[O-])cc4s3)CC2)c2c(c1O)C1O[C@H](CO)[C@@H](O)[C@H](O)C1OC2=O (stereo partly specified) | 30.5 µM | > 100 µM | > 100 µM | 37.6 µM | 58.6 µM | 85.9 µM
5 | COc1c(O)c(CN2CCN(S(=O)(=O)c3ccc(F)c(Cl)c3)CC2)c2c(c1O)C1O[C@H](CO)[C@@H](O)[C@H](O)C1OC2=O (stereo partly specified) | 92.9 µM | > 100 µM | > 100 µM | > 100 µM | > 100 µM | > 100 µM
6 | COc1c(O)c(CN2CCN(S(=O)(=O)c3cccc4ccccc34)CC2)c2c(c1O)C1O[C@H](CO)[C@@H](O)[C@H](O)C1OC2=O (stereo partly specified) | 74 µM | > 100 µM | > 100 µM | > 100 µM | > 100 µM | > 100 µM
7 | COc1ccc(S(=O)(=O)N2CCN(Cc3c(O)c(OC)c(O)c4c3C(=O)OC3C4O[C@H](CO)[C@@H](O)[C@@H]3O)CC2)cc1OC (stereo partly specified) | > 100 µM | > 100 µM | > 100 µM | > 100 µM | > 100 µM | > 100 µM
8 | COc1c(O)c(CN2CCN(S(=O)(=O)c3cccs3)CC2)c2c(c1O)C1O[C@H](CO)[C@@H](O)[C@H](O)C1OC2=O (stereo partly specified) | > 100 µM | > 100 µM | > 100 µM | > 100 µM | > 100 µM | > 100 µM
9 | COc1c(O)c(CN2CCN(CC(=O)Nc3nc4ccccc4s3)CC2)c2c(c1O)C1O[C@H](CO)[C@@H](O)[C@H](O)C1OC2=O (stereo partly specified) | 91.2 µM | > 100 µM | > 100 µM | 64.8 µM | 97.3 µM | > 100 µM
10 | COc1c(O)c(CN2CCN(CC(=O)Nc3nc(-c4ccc5ccccc5c4)cs3)CC2)c2c(c1O)C1O[C@H](CO)[C@@H](O)[C@H](O)C1OC2=O (stereo partly specified) | 42.7 µM | 40.6 µM | 25.2 µM | > 100 µM | > 100 µM | > 100 µM
11 | COc1c(O)c(CN2CCN(S(=O)(=O)c3ccc(F)cc3Cl)CC2)c2c(c1O)C1O[C@H](CO)[C@@H](O)[C@H](O)C1OC2=O (stereo partly specified) | > 100 µM | > 100 µM | > 100 µM | > 100 µM | > 100 µM | > 100 µM
12 | COc1c(O)c(CN2CCN(S(=O)(=O)c3ccc(C)cc3)CC2)c2c(c1O)C1O[C@H](CO)[C@@H](O)[C@H](O)C1OC2=O (stereo partly specified) | 56.8 µM | > 100 µM | > 100 µM | > 100 µM | 51.6 µM | > 100 µM
13 | COc1c(O)c(CN2CCN(S(=O)(=O)c3ccc(OC(F)(F)F)cc3)CC2)c2c(c1O)C1O[C@H](CO)[C@@H](O)[C@H](O)C1OC2=O (stereo partly specified) | > 100 µM | > 100 µM | > 100 µM | > 100 µM | > 100 µM | > 100 µM
14 | COc1c(O)c(CN2CCN(S(=O)(=O)c3ccc(F)c(F)c3)CC2)c2c(c1O)C1O[C@H](CO)[C@@H](O)[C@H](O)C1OC2=O (stereo partly specified) | > 100 µM | > 100 µM | > 100 µM | > 100 µM | > 100 µM | > 100 µM
15 | COc1c(O)c(CN2CCN(CC(=O)Nc3nc4c(Cl)cccc4s3)CC2)c2c(c1O)C1O[C@H](CO)[C@@H](O)[C@H](O)C1OC2=O (stereo partly specified) | 15.4 µM | 22.5 µM | 19.6 µM | 17.4 µM | 21.7 µM | 30.2 µM
16 | COc1c(O)c(CN2CCN(CC(=O)Nc3nc4ccc(Cl)cc4s3)CC2)c2c(c1O)C1O[C@H](CO)[C@@H](O)[C@H](O)C1OC2=O (stereo partly specified) | > 100 µM | 65.6 µM | 64.1 µM | 32.6 µM | 44.2 µM | 97.6 µM
17 | CCOc1ccc2nc(NC(=O)CN3CCN(Cc4c(O)c(OC)c(O)c5c4C(=O)OC4C5O[C@H](CO)[C@@H](O)[C@@H]4O)CC3)sc2c1 (stereo partly specified) | 83.7 µM | > 100 µM | > 100 µM | > 100 µM | > 100 µM | > 100 µM
18 | COc1c(O)c(CN2CCN(CC(=O)Nc3nc4ccc(F)cc4s3)CC2)c2c(c1O)C1O[C@H](CO)[C@@H](O)[C@H](O)C1OC2=O (stereo partly specified) | 53 µM | > 100 µM | > 100 µM | > 100 µM | > 100 µM | > 100 µM
19 | COc1c(O)c(CN2CCN(CC(=O)Nc3nc4c(C)cccc4s3)CC2)c2c(c1O)C1O[C@H](CO)[C@@H](O)[C@H](O)C1OC2=O (stereo partly specified) | 81.2 µM | > 100 µM | > 100 µM | > 100 µM | > 100 µM | > 100 µM
20 | COc1c(O)c(CN2CCN(S(=O)(=O)c3ccc(C(F)(F)F)cc3)CC2)c2c(c1O)C1O[C@H](CO)[C@@H](O)[C@H](O)C1OC2=O (stereo partly specified) | 68.6 µM | > 100 µM | > 100 µM | > 100 µM | > 100 µM | > 100 µM
21 | COc1c(O)c(CN2CCN(S(=O)(=O)c3ccc(Br)cc3)CC2)c2c(c1O)C1O[C@H](CO)[C@@H](O)[C@H](O)C1OC2=O (stereo partly specified) | > 100 µM | > 100 µM | > 100 µM | > 100 µM | 22.4 µM | > 100 µM
22 | COc1c(O)c(CN2CCN(S(=O)(=O)c3ccc([N+](=O)[O-])cc3)CC2)c2c(c1O)C1O[C@H](CO)[C@@H](O)[C@H](O)C1OC2=O (stereo partly specified) | 91.6 µM | > 100 µM | > 100 µM | > 100 µM | > 100 µM | > 100 µM
23 | COc1ccc(S(=O)(=O)N2CCN(Cc3c(O)c(OC)c(O)c4c3C(=O)OC3C4O[C@H](CO)[C@@H](O)[C@@H]3O)CC2)cc1 (stereo partly specified) | > 100 µM | > 100 µM | > 100 µM | > 100 µM | > 100 µM | > 100 µM
24 | COc1c(O)c(CN2CCN(CC(=O)Nc3nc(-c4cccc5ccccc45)cs3)CC2)c2c(c1O)C1O[C@H](CO)[C@@H](O)[C@H](O)C1OC2=O (stereo partly specified) | 57.2 µM | > 100 µM | > 100 µM | 65.5 µM | 83.5 µM | 86.2 µM
25 | COc1c(O)c(CN2CCN(S(=O)(=O)c3ccccc3)CC2)c2c(c1O)C1O[C@H](CO)[C@@H](O)[C@H](O)C1OC2=O (stereo partly specified) | 85.5 µM | > 100 µM | > 100 µM | > 100 µM | > 100 µM | > 100 µM
26 | COc1c(O)c(CN2CCN(S(=O)(=O)c3ccc(F)c(F)c3F)CC2)c2c(c1O)C1O[C@H](CO)[C@@H](O)[C@H](O)C1OC2=O (stereo partly specified) | > 100 µM | > 100 µM | > 100 µM | > 100 µM | > 100 µM | > 100 µM
